Apaf-1 act: human Apaf-1 activation; 0.31% of 330,000 active; Apaf-1 apoptosome caspase-3 activation, DEVD-Rh110 fluorescence; hits give low values; activity change, negative = activation, % at 20 µM; AID 489031;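 active = activity change at or below -40% at 20 µM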
Target sequence (O14727 whole entry, looked up): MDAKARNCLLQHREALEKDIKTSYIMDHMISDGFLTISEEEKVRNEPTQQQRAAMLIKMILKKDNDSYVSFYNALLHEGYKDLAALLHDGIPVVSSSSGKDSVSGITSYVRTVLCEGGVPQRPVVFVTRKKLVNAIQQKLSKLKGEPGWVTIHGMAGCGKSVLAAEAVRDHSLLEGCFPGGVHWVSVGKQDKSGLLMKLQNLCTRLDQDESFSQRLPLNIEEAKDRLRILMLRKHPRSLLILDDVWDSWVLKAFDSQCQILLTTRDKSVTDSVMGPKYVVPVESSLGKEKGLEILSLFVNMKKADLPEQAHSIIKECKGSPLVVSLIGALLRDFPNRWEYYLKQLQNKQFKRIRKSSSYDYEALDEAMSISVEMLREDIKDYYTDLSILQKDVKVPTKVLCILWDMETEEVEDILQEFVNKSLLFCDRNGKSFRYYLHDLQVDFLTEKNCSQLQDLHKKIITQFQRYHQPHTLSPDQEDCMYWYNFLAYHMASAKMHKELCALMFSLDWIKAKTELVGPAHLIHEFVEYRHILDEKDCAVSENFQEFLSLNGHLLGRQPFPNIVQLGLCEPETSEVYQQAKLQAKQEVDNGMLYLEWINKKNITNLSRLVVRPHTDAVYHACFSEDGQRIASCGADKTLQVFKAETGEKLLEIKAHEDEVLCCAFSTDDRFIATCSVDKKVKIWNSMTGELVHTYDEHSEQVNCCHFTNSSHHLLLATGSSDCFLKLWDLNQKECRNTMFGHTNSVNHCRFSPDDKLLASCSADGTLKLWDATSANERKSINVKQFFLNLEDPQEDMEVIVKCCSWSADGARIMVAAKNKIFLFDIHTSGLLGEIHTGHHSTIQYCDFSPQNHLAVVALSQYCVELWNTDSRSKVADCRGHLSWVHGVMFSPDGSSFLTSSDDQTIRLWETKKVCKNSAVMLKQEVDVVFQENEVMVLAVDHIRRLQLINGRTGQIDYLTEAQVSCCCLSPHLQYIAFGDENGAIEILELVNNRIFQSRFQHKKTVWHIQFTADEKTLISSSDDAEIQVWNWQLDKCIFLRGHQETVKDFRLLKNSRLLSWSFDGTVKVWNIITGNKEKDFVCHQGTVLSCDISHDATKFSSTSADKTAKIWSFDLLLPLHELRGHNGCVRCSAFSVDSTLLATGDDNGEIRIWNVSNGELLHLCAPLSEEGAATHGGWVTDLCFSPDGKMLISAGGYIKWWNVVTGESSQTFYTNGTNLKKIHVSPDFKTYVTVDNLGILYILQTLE
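Material: reconstituted apoptosome of Apaf-1, cytochrome c, caspase-9, procaspase-3; times: 30 min preincubation, 50 min reaction, room temperature; measured by: fluorescence, 540 nm emission, 480 nm excitation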
Rh110 act interf: Rh110 signal interference in Apaf-1 activator counter-screen; shares compounds with Apaf-1 act; Rh110 fluorescence interference, quenched caspase reaction, Ex480/Em540; fluorescence interference (activity change), % at 20 µM, hits read low; 980 tested, under 10 active; AID 504616;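 active = mean activity change at or below -40% when tested at 20 µM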
Apaf-1 act conf: confirmation of human Apaf-1 activators. shares compounds with Apaf-1 act. reconstituted apoptosome caspase-3 activity, DEVD-Rh110 fluorescence; hits give low values. activity change, negative = activation, % at 20 µM. 5% of 980 active. AID 504617;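 active = mean activity change at or below -40%, meaning activation of 40% or more, at 20 µM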
Of the large screens only hits and unclear results are named; the others gave an inactive call (follow-up assays come after a bar, where shown). A selection follows.

CC(=O)N1CCC(=O)Nc2ccc([N+](=O)[O-])cc21	Apaf-1 act -64 | Rh110 act interf inactive | Apaf-1 act conf inactive
Cc1noc(C)c1COC(=O)C1COc2ccccc2O1 (configuration not stated)	Apaf-1 act -72.6 | Rh110 act interf inactive | Apaf-1 act conf inactive
COC(=O)C1=C(C)N(Cc2ccccc2)C(=NCc2ccccc2)N[C@H]1c1cccc(C(F)(F)F)c1	none
COc1ccccc1C(CNC(=O)c1ccc(S(=O)(=O)NCc2ccco2)cc1)N(C)C (configuration not stated)	Apaf-1 act -52.7 | Rh110 act interf inactive | Apaf-1 act conf inactive
Clc1ccc(-c2nnc3sc(Cc4cccs4)nn23)cc1	none
COC(=O)/C(=C/Nc1ccc(O)cc1)[N+](=O)[O-]	none
COc1ccc(C(C(=O)NC2CCCC2)N(Cc2ccc(F)cc2)C(=O)c2ccn[nH]2)cc1OC (configuration not stated)	Apaf-1 act -105.4 | Rh110 act interf inactive | Apaf-1 act conf inactive
O=C1C(=O)c2ccccc2C(O)=C1CCCCl	none
NC1=Nc2cccc3cccc1c23	none
COC(=O)CCC(=O)OC1(C)C(=O)C=C2C=C(C3CC3)N(CCCCO)C=C2C1=O (configuration not stated)	none
C=C(C)Cn1c(NCCOC)nc2c1c(=O)[nH]c(=O)n2C	Apaf-1 act -40.3 | Rh110 act interf inactive | Apaf-1 act conf inactive
O=C(CSc1ccc2c(c1)OCCO2)Nc1ccc2c(c1)OCO2	Apaf-1 act -578 | Rh110 act interf inactive | Apaf-1 act conf inactive
Cc1c(N=Cc2cc3c(cc2[N+](=O)[O-])OCO3)cccc1[N+](=O)[O-]	none
O=C(N/N=C/c1ccc(-c2ccccc2[N+](=O)[O-])o1)[C@H]1C[C@@H]1c1ccccc1	none
COC(=O)c1ccccc1NC1=C/C(=N\S(=O)(=O)c2cccs2)c2ccccc2C1=O	none
CC1CN(S(=O)(=O)c2cccc(C(=O)N(CCc3ccccc3)Cc3ccccc3)c2)CC(C)O1 (configuration not stated)	none
CC(C)CCn1c(CN2CCOCC2)nc2c1c(=O)n(C)c(=O)n2C	Apaf-1 act -44.2 | Rh110 act interf inactive | Apaf-1 act conf inactive
O=C(NCC(c1ccc(F)cc1)N1CCOCC1)c1cccnc1Sc1ccccc1 (configuration not stated)	Apaf-1 act -57.4 | Rh110 act interf inactive | Apaf-1 act conf inactive
CCOc1ccccc1N1CSC2=C(C#N)C(c3c(OC)ccc4ccccc34)CC(=O)N2C1 (configuration not stated)	none
COc1ccc(C[C@H]2CN3C(=NC[C@@H]3Cc3ccccc3)N2CCNC(=O)c2ccc(C)c(Br)c2)cc1	none
O=C1N=C(N2CCN(Cc3ccccc3)CC2)S/C1=C/c1cccs1	Apaf-1 act -408 | Rh110 act interf inactive | Apaf-1 act conf inactive
O=C(N/N=C/c1ccc(-c2ccccc2[N+](=O)[O-])o1)c1cncc(Br)c1	none
Cc1ccc(Cl)cc1NC1=C/C(=N\S(=O)(=O)c2cccs2)c2ccccc2C1=O	none
CCOC(=O)CNC(=O)C1c2ccccc2C(=O)N(c2ccc(OC)cc2)C1c1ccc(OC)cc1 (configuration not stated)	Apaf-1 act -42 | Rh110 act interf inactive | Apaf-1 act conf inactive
Cc1[nH][nH]c(=O)c1C(c1c(C)[nH][nH]c1=O)c1cn(Cc2cccc3ccccc23)c2ccccc12	none
CCN(CC)CCOC(=O)c1ccc(N/C=C(/C#N)c2nc(-c3ccc(OC)c(OC)c3)cs2)cc1	none
c1ccc2c(-c3ccc(OCCN4CCCCC4)cc3)c(-c3ccsc3)sc2c1	none
CCOC(=O)c1c(C)c2c(=O)[nH]cnc2n1-c1ccccc1	none
Cc1cccc(C)c1OCC(=O)N(Cc1ccco1)C1CCS(=O)(=O)C1 (configuration not stated)	Apaf-1 act -378.0 | Rh110 act interf inactive | Apaf-1 act conf inactive
COc1cc([N+](=O)[O-])c2ncsc2c1	Apaf-1 act -58.5 | Rh110 act interf inactive | Apaf-1 act conf inactive
COc1cccc(CNC(=O)CN2C(=O)COc3ccc(S(=O)(=O)N4CCCC4)cc32)c1	Apaf-1 act -82 | Rh110 act interf inactive | Apaf-1 act conf inactive
Cc1[nH]n(-c2ccccc2)c(=O)c1C(C[N+](=O)[O-])c1ccc(F)cc1 (configuration not stated)	none
COc1ccc(-c2noc(-c3ccccc3C(=O)NCc3ccco3)n2)cc1OC	Apaf-1 act -324 | Rh110 act interf inactive | Apaf-1 act conf inactive
O=C(NCCc1ccccc1)c1ccccc1SCC(=O)N1CCCC1	none
O=C(Nc1ccccc1N1CCCC1)C1CCN(S(=O)(=O)c2cccc(C(F)(F)F)c2)CC1	none
CC(=O)N1CCN(C2=Nc3cccc4cccc2c34)CC1	none
CC(=O)c1ccc(NC(=O)c2cnsn2)cc1	Apaf-1 act -410 | Rh110 act interf inactive | Apaf-1 act conf inactive
CCc1ccc(S(=O)(=O)/N=C2\C=C(Nc3ccc(O)cc3)C(=O)c3ccccc32)cc1	none
Cc1ccc(C(=O)NCC(=O)N2CCCCCCC2)cc1	none
COc1ccc(CN2C(=O)Cc3c2nc(N)c2c(N)nc(N4CCCCC4)c(C#N)c32)cc1	none
CCCCCc1ccc(OCCC[n+]2ccccc2)c(CCCCC)c1	none
NC(=O)CSc1nc2c(sc3ccccc32)c(=O)n1CCCN1CCOCC1	Apaf-1 act -236 | Rh110 act interf inactive | Apaf-1 act conf inactive
CN(c1ccccc1)c1cc(Br)nc(Br)c1	Apaf-1 act -46.6 | Rh110 act interf inactive | Apaf-1 act conf inactive
COC(=O)c1ccc(/C=C2/SC(=S)N(CCCC(=O)Nc3ccc(O)cc3)C2=O)cc1	Apaf-1 act -67.0 | Rh110 act interf inactive | Apaf-1 act conf inactive
Cc1[nH]n(-c2ccccc2)c(=O)c1C(C[N+](=O)[O-])c1ccccc1Cl (configuration not stated)	none
Cc1ccn2c(NC3CCCCC3)c(-c3cccc(SC4CCCCC4)c3)nc2c1	none
COc1ccc(-c2cc3c(nn2)-c2ccccc2C3=O)cc1	none
CCOc1cccc2sc(N(CCCN(C)C)C(=O)c3ccc(S(=O)(=O)N(C)Cc4ccccc4)cc3)nc12	none
CCC1CCc2sc(C(=O)NCC(c3ccccc3OC)N3CCCC3)cc2C1 (configuration not stated)	none
CCCN1CCN(C(=S)Nc2ccccc2C(F)(F)F)CC1	Apaf-1 act -81 | Rh110 act interf inactive | Apaf-1 act conf inactive
COc1ccc(OC)c(C2=NOC(C(=O)Nc3ccc4c(c3)OCCO4)C2)c1 (configuration not stated)	none
Cc1cc(C)c(S(=O)(=O)Nc2ccc3c4c(cccc24)CC3)c(C)c1	none
CCOC(=O)N1CCN(C2=C(NS(=O)(=O)c3ccccc3)C(=O)c3ccccc3C2=O)CC1	none
CCc1ccc(S(=O)(=O)/N=C2\C=C(Nc3ccc(C(=O)O)cc3)C(=O)c3ccccc32)cc1	none
COc1ccc(CCNC(=O)C(=O)NCC2CCCN2S(=O)(=O)c2ccc(OC)cc2)cc1 (configuration not stated)	none

Assay outcomes: PubChem, Sanford-Burnham Center for Chemical Genomics
